From ChEMBL document CHEMBL4393701, “Appendix A. dithioloquinolinethiones as new potential multitargeted antibacterial and antifungal agents: Synthesis, biological evaluation and molecular docking studies” (2019)
In brackets after ≈: the same amount, converted by molar mass.

Key:
[1] = Antifungal activity against Penicillium funiculosum ATCC 36839 after 72 hrs by microdilution technique; format: functional; details: Talaromyces pinophilus, ATCC 36839, 72 h
Summary of the method: (§1)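 Spores were washed off malt agar with 0.85% saline containing 0.1% Tween 80 and adjusted to about 1.0×10^5 per well. Compounds in 5% DMSO were serially diluted (0.001-1.0 mg/ml) in malt broth with inoculum. Plates were shaken at 160 rpm for 72 h at 28 °C. MIC is the lowest concentration without visible growth under a binocular microscope. Three independent experiments in duplicate.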

[2] = test system: Trichoderma viride; experiment: Antifungal activity against Trichoderma viride IAM 5061 after 72 hrs by microdilution technique; format: functional; details: IAM 5061, 72 h; summary of the method: as §1
[3] = test system: Bacillus cereus; experiment: Antibacterial activity against Bacillus cereus clinical isolate after 24 hrs by iodonitrotetrazolium chloride dye based microdilution assay; format: functional
Summary of the method: (§2)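 Fresh overnight cultures adjusted spectrophotometrically to 1×10^5 CFU/mL, giving 1.0×10^4 CFU per well in tryptic soy broth. Compounds were dissolved in 5% DMSO and tested at 0.001-1.0 mg/ml by serial dilution; 5% DMSO was the negative control. After 24 h at 37 °C, 0.2 mg/mL INT solution was added for 30 min at 37 °C and OD read at 655 nm. MIC is the lowest concentration giving significant growth inhibition versus the positive control. Duplicates, repeated three times.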

[4] = test system: Escherichia coli; experiment: Bactericidal activity against Escherichia coli ATCC 35210 incubated for 24 hrs followed by re-plating on tryptic soy broth; format: functional; details: ATCC 35210, 24 h
Summary of the method: (§3)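 Bacteria were grown in tryptic soy broth, 1.0×10^4 CFU per well, with compounds in 5% DMSO at 0.001-1.0 mg/ml for 24 h at 37 °C. Then 10 µL was subcultured into fresh TSB. MBC is the lowest concentration showing no growth after subculture, taken as 99.5% kill of the original inoculum. Duplicates, repeated three times.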

[5] = test system: Micrococcus flavus; experiment: Bactericidal activity against Micrococcus flavus ATCC 10240 incubated for 24 hrs followed by re-plating on tryptic soy broth; format: functional; details: ATCC 10240, 24 h; summary of the method: as §3
[6] = test system: Aspergillus niger; experiment: Antifungal activity against Aspergillus niger ATCC 6275 after 72 hrs by microdilution technique; format: functional; details: ATCC 6275, 72 h; summary of the method: as §1
[7] = test system: Listeria monocytogenes; experiment: Bactericidal activity against Listeria monocytogenes NCTC 7973 incubated for 24 hrs followed by re-plating on tryptic soy broth; format: functional; details: NCTC 7973, 24 h; summary of the method: as §3
[8] = test system: Penicillium ochrochloron; experiment: Fungicidal activity against Penicillium ochrochloron ATCC 9112 incubated for 72 hrs followed by sub-culturing on broth malt medium and measured after 72 hrs; format: functional; details: ATCC 9112, 72 h
Summary of the method: (§4)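 After 72 h exposure in malt broth, 2 µL from test wells was subcultured into wells holding 100 µL broth and incubated a further 72 h at 28 °C. MFC is the lowest concentration with no visible growth, taken as 99.5% kill of the original inoculum. Three independent experiments in duplicate.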

[9] = test system: Trichoderma viride; experiment: Fungicidal activity against Trichoderma viride IAM 5061 incubated for 72 hrs followed by sub-culturing on broth malt medium and measured after 72 hrs; format: functional; details: IAM 5061, 72 h; summary of the method: as §4
[10] = test system: Staphylococcus aureus; experiment: Antibacterial activity against Staphylococcus aureus ATCC 6538 after 24 hrs by iodonitrotetrazolium chloride dye based microdilution method; format: functional; details: ATCC 6538, 24 h; summary of the method: as §2
[11] = test system: Aspergillus versicolor; experiment: Fungicidal activity against Aspergillus versicolor ATCC 11730 incubated for 72 hrs followed by sub-culturing on broth malt medium and measured after 72 hrs; format: functional; details: ATCC 11730, 72 h; summary of the method: as §4
[12] = test system: Pseudomonas aeruginosa; experiment: Antibacterial activity against Pseudomonas aeruginosa ATCC 27853 after 24 hrs by iodonitrotetrazolium chloride dye based microdilution method; format: functional; details: ATCC 27853, 24 h; summary of the method: as §2
[13] = test system: Pseudomonas aeruginosa; experiment: Bactericidal activity against Pseudomonas aeruginosa ATCC 27853 incubated for 24 hrs followed by re-plating on tryptic soy broth; format: functional; details: ATCC 27853, 24 h; summary of the method: as §3
[14] = test system: Penicillium ochrochloron; experiment: Antifungal activity against Penicillium ochrochloron ATCC 9112 after 72 hrs by microdilution technique; format: functional; details: ATCC 9112, 72 h; summary of the method: as §1
[15] = test system: Aspergillus fumigatus; experiment: Fungicidal activity against Aspergillus fumigatus ATCC 1022 incubated for 72 hrs followed by sub-culturing on broth malt medium and measured after 72 hrs; format: functional; details: ATCC 1022, 72 h; summary of the method: as §4
[16] = test system: Listeria monocytogenes; experiment: Antibacterial activity against Listeria monocytogenes NCTC 7973 after 24 hrs by iodonitrotetrazolium chloride dye based microdilution method; format: functional; details: NCTC 7973, 24 h; summary of the method: as §2
[17] = test system: Escherichia coli; experiment: Antibacterial activity against Escherichia coli ATCC 35210 after 24 hrs by iodonitrotetrazolium chloride dye based microdilution method; format: functional; details: ATCC 35210, 24 h; summary of the method: as §2
[18] = test system: Aspergillus ochraceus; experiment: Antifungal activity against Aspergillus ochraceus ATCC 12066 after 72 hrs by microdilution technique; format: functional; details: ATCC 12066, 72 h; summary of the method: as §1
[19] = test system: Aspergillus ochraceus; experiment: Fungicidal activity against Aspergillus ochraceus ATCC 12066 incubated for 72 hrs followed by sub-culturing on broth malt medium and measured after 72 hrs; format: functional; details: ATCC 12066, 72 h; summary of the method: as §4
[20] = test system: Enterobacter cloacae; experiment: Bactericidal activity against Enterobacter cloacae incubated for 24 hrs followed by re-plating on tryptic soy broth; format: functional; summary of the method: as §3
[21] = test system: Aspergillus versicolor; experiment: Antifungal activity against Aspergillus versicolor ATCC 11730 after 72 hrs by microdilution method; format: functional; details: ATCC 11730, 72 h; summary of the method: as §1
[22] = test system: Staphylococcus aureus; experiment: Bactericidal activity against Staphylococcus aureus ATCC 6538 incubated for 24 hrs followed by re-plating on tryptic soy broth; format: functional; details: ATCC 6538, 24 h; summary of the method: as §3
[23] = test system: Bacillus cereus; experiment: Bactericidal activity against Bacillus cereus clinical isolate incubated for 24 hrs followed by re-plating on tryptic soy broth; format: functional; summary of the method: as §3
[24] = test system: Micrococcus flavus; experiment: Antibacterial activity against Micrococcus flavus ATCC 10240 after 24 hrs by iodonitrotetrazolium chloride dye based microdilution method; format: functional; details: ATCC 10240, 24 h; summary of the method: as §2
[25] = test system: Salmonella typhimurium; experiment: Bactericidal activity against Salmonella typhimurium ATCC 13311 incubated for 24 hrs followed by re-plating on tryptic soy broth; format: functional, Salmonella enterica subsp. enterica serovar Typhimurium; details: Salmonella enterica, ATCC 13311, 24 h; summary of the method: as §3
[26] = test system: Penicillium cyclopium; experiment: Antifungal activity against Penicillium verrucosum var. cyclopium food isolate after 72 hrs by microdilution technique; format: functional; summary of the method: as §1
[27] = test system: Enterobacter cloacae; experiment: Antibacterial activity against Enterobacter cloacae clinical isolate after 24 hrs by iodonitrotetrazolium chloride dye based microdilution method; format: functional; summary of the method: as §2
[28] = Fungicidal activity against Penicillium funiculosum ATCC 36839 incubated for 72 hrs followed by sub-culturing on broth malt medium and measured after 72 hrs; format: functional; details: Talaromyces pinophilus, ATCC 36839, 72 h; summary of the method: as §4
[29] = test system: Aspergillus niger; experiment: Fungicidal activity against Aspergillus niger ATCC 6275 incubated for 72 hrs followed by sub-culturing on broth malt medium and measured after 72 hrs; format: functional; details: ATCC 6275, 72 h; summary of the method: as §4
[30] = test system: Aspergillus fumigatus; experiment: Antifungal activity against Aspergillus fumigatus ATCC 1022 after 72 hrs by microdilution technique; format: functional; details: ATCC 1022, 72 h; summary of the method: as §1
[31] = test system: Salmonella typhimurium; experiment: Antibacterial activity against Salmonella typhimurium ATCC 13311 after 24 hrs by iodonitrotetrazolium chloride dye based microdilution method; format: functional, Salmonella enterica subsp. enterica serovar Typhimurium; details: Salmonella enterica, ATCC 13311, 24 h; summary of the method: as §2
[32] = test system: Penicillium cyclopium; experiment: Fungicidal activity against Penicillium verrucosum var. cyclopium food isolate incubated for 72 hrs followed by sub-culturing on broth malt medium and measured after 72 hrs; format: functional; summary of the method: as §4

| MIC [1] [×10⁻² mM] | MIC [2] [×10⁻² mM] | MIC [3] [µM] | MIC [6] [×10⁻² mM] | MIC [10] [µM] | MIC [12] [µM] | MIC [14] [×10⁻² mM] | MIC [16] [µM] | MIC [17] [µM] | MIC [18] [×10⁻² mM] | Structure (SMILES) | MBC [4] [µM] | MBC [5] [µM] | MBC [7] [µM] | MFC [8] [×10⁻² mM] | MFC [9] [×10⁻² mM] | MFC [11] [×10⁻² mM] | MBC [13] [µM] | MFC [15] [×10⁻² mM] | MFC [19] [×10⁻² mM] | MBC [20] [µM] | other results |
| --- | --- | --- | --- | --- | --- | --- | --- | --- | --- | --- | --- | --- | --- | --- | --- | --- | --- | --- | --- | --- | --- |
| 11.5 | 1.52 | 38.2 (≈ 15 µg/mL) | 15.2 | 38.2 (≈ 15 µg/mL) | 38.2 (≈ 15 µg/mL) | 3.82 | 38.2 (≈ 15 µg/mL) | 38.2 (≈ 15 µg/mL) | 15.2 | CC1(C)c2ssc(=S)c2-c2cccc3c2N1C(=O)/C3=N/NC(N)=S | 76.4 (≈ 30 µg/mL) | 76.4 (≈ 30 µg/mL) | 76.4 (≈ 30 µg/mL) | 7.64 | 3.82 | 30.6 | 76.4 (≈ 30 µg/mL) | 15.2 | 30.6 | 76.4 (≈ 30 µg/mL) | MIC [21]: 11.5 ×10⁻² mM; MBC [22]: 76.4 µM (≈ 30 µg/mL); MBC [23]: 76.4 µM (≈ 30 µg/mL); MIC [24]: 38.2 µM (≈ 15 µg/mL); MBC [25]: 76.4 µM (≈ 30 µg/mL); MIC [26]: 11.5 ×10⁻² mM; MIC [27]: 38.2 µM (≈ 15 µg/mL); MFC [28]: 30.6 ×10⁻² mM; MFC [29]: 30.6 ×10⁻² mM; MIC [30]: 7.64 ×10⁻² mM; MIC [31]: 38.2 µM (≈ 15 µg/mL); MFC [32]: 30.6 ×10⁻² mM |
| 11.1 | 1.48 | 37.1 (≈ 15 µg/mL) | 7.42 | 37.1 (≈ 15 µg/mL) | 37.1 (≈ 15 µg/mL) | 0.99 | 37.1 (≈ 15 µg/mL) | 37.1 (≈ 15 µg/mL) | 14.8 | CC1(C)c2ssc(=S)c2-c2ccccc2N1C(=O)CN1C(=O)CCC1=O | 74.2 (≈ 30 µg/mL) | 74.2 (≈ 30 µg/mL) | 74.2 (≈ 30 µg/mL) | 1.98 | 1.98 | 29.7 | 74.2 (≈ 30 µg/mL) | 14.8 | 29.7 | 74.2 (≈ 30 µg/mL) | MIC [21]: 14.8 ×10⁻² mM; MBC [22]: 74.2 µM (≈ 30 µg/mL); MBC [23]: 74.2 µM (≈ 30 µg/mL); MIC [24]: 37.1 µM (≈ 15 µg/mL); MBC [25]: 74.2 µM (≈ 30 µg/mL); MIC [26]: 14.8 ×10⁻² mM; MIC [27]: 37.1 µM (≈ 15 µg/mL); MFC [28]: 29.7 ×10⁻² mM; MFC [29]: 14.8 ×10⁻² mM; MIC [30]: 11.1 ×10⁻² mM; MIC [31]: 37.1 µM (≈ 15 µg/mL); MFC [32]: 29.7 ×10⁻² mM |
